# Screens (PubChem BioAssay)
# This is a sample that favours compounds with a hit; in the whole collection about 2.6% have one here.
# Env fusion inh: blocks HIV Env-driven cell-cell fusion | HeLa-JRFL Env/CEM21 cell fusion, luciferase | inhibition, % at 12.3 µM | 360,000 compounds, 1.1% hits | AID 651610;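 active = mean replicate inhibition score of at least 50 and every replicate individually at or above 50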;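 also: 0% = plate neutral controls and 100% = maraviroc near 300 nM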
# FN deposit inh: fibronectin deposition inhibition | 350,000 compounds, 0.086% hits | AH1F fibroblasts, Alexa488-fibronectin deposition fluorescence, overnight | inhibition, % at 12.6 µM;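 active = mean inhibition across replicates of 30% or more, regardless of how many single replicates reach that level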;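 also: positive control wells lacked labelled fibronectin entirely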
#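 test system = AH1F fibroblasts assembling fluorescent fibronectin matrix | quantity = 10000 AH1F cells per well | buffer or medium = DMEM plus 2% serum, read in PBS | doses = single dose, pinned | incubation = 1 h cell attachment, overnight exposure to compound and label | detection = fluorescence at 485 nm excitation, 525 nm emission | read-out basis = inhibition from reduced deposited-fibronectin fluorescence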
# S100A4 inh HTS: inhibitors of human S100A4 binding to myosin IIA peptide; P26447; S100A4/TAMRA-MyoIIA peptide fluorescence polarization; inhibition, % at 10.7 µM; 360,000 compounds, 0.14% hits; AID 652163;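 active = mean inhibition of at least 70% across replicates, with every replicate also reaching that level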
# Target sequence (P26447 whole entry, looked up): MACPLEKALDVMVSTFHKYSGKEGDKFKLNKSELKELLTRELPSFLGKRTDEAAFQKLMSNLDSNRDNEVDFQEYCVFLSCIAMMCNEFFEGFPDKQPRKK
#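 Material: S100A4 monomer protein | Medium: HEPES pH 7.2 with CaCl2, KCl, NaCl, DTT, Triton | Reagent: Labelled myosin peptide probe, 5 nM | Doses: One dose per compound | Times: 5 min incubation before reading | Benchmarks: Neutral control DMSO, positive control TFP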
# miR-122 sensor: inhibitors of miR-122 in Huh7 cells. Huh7 miR-122 Renilla luciferase sensor, 48 h; neutral wells = 0, positive control = 100. activation (reporter increase), % at 12.5 µM. 340,000 compounds, 0.3% hits. AID 602342;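 active = mean replicate activation score at least 90 and every replicate individually at or above 90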;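 also: higher luciferase means less miR-122 activity so hits act as miR-122 inhibitors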
# rRNA inh HTS: selective bacterial rRNA inhibition in E. coli; E. coli WT GFP vs humanized-ribosome RFP mutants, fluorescence, 24 h; hits give low values; DMSO median 0, no signal -100; GFP signal change (wild-type ribosome), % (test concentration not listed); 350,000 compounds, 1.6% hits; AID 720706;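 active = significant combined selectivity score with lowered wild-type GFP, culture density cut under 30%, mutant RFP and density less affected; inactive = any of these conditions unmet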
# Vif inh: inhibitors of HIV Vif | HEK293T cells, Vif self-association by quenched fluorescence, imaging, 24 h | inhibition, % at 7.49 µM | 340,000 compounds, 0.35% hits | AID 602346; in the data active = inhibition above about 50%, passing the limit was not always enough
# * marks the source's active call; other numbers are inactive results; · = no result shown; ! = not active in a repeat; [ ] = another dose, or the depositor's remark.
SMILES,Env fusion inh,FN deposit inh,S100A4 inh HTS,miR-122 sensor,rRNA inh HTS,Vif inh
Cc1cc(Cl)ccc1OCCCC(=O)N1CCCc2ccccc21,·,·,1.3,1.6,-29.6*,-3.8
Cc1ccccc1CN(C)CC(=O)Nc1cccc(S(=O)(=O)N(C)c2ccccc2)c1,22.9,5.0,-2.2,·,-20.6*,-4.2
Cn1nnnc1SCc1ccc(C(=O)Nc2ccc(Br)cc2)cc1,·,·,·,·,·,80.9*
CC(=O)N(C)C[C@@H]1Oc2ccc(NS(C)(=O)=O)cc2CC(=O)N(C)C[C@H]1C,·,-12.3,·,·,-1.2,·
CCCC(=O)N1CC2(CCN(C(=O)CC3CC3)CC2)c2c(n(C)c3cc(OC)ccc23)[C@H]1CO,·,·,·,·,-7.0,·
CCOC(=O)C(C)Sc1nnc2n1C(C)(C)Cc1ccccc1-2 (stereo unspecified),-18.0,-3.9,-2.1,-1.2,-22.1*,-0.3
COc1ccccc1S(=O)(=O)N(C)C[C@H]1Oc2cc(C#CCC(C)C)ccc2S(=O)(=O)N([C@@H](C)CO)C[C@H]1C,55.0*[16.7 µM],·,-10.3,37.0[16.7 µM],1.1,·
O=C(Nc1ccc(Br)c(C(F)(F)F)c1)c1ccc(C(F)(F)F)cc1,43.1,39.6*,-7.3,0.7,-57.4,-4.4
COC(=O)Nc1cc(C(=O)c2ccc(Cl)cc2Cl)c[nH]1,11.7,6.2,-5.3,0.6,-46.5*,-12.1
C[C@H]1CN([C@@H](C)CO)C(=O)c2cc(C#CCc3ccccc3)cnc2O[C@@H]1CN(C)Cc1ccc(C(=O)O)cc1,-23.6[16.7 µM],6.1,4.6,-10.2[16.7 µM],4.7,·
O=C(Nc1ccno1)Nc1ccc(Cl)cc1Cl,-66.4,1.8,-0.8,·,-30.3*,-5.4
Cc1noc(C)c1S(=O)(=O)N(C)C[C@@H]1Oc2ccc(NS(C)(=O)=O)cc2CC(=O)N([C@H](C)CO)C[C@@H]1C,-16.1[16.7 µM],·,-5.1,9.1[16.7 µM],0.5,·
C[C@@H]1CN([C@H](C)CO)C(=O)c2cc(NC(=O)Nc3cccc4ccccc34)ccc2O[C@@H](C)CCCCO[C@H]1CN(C)S(=O)(=O)c1ccccc1,-8.5[16.7 µM],8.6,-21.3,11.0[16.7 µM],-0.8,·
Cc1cc(NC(=O)CS(=O)(=O)c2c[nH]c3ccccc23)no1,-4.2,4.0,14.7,-5.2,11.4,6.2
O=C(C[C@H]1C[C@@H]2c3cc(NS(=O)(=O)c4ccc(F)cc4)ccc3O[C@@H]2[C@H](CO)O1)NCc1ccc(Cl)cc1,86.3*[16.7 µM],7.7,-5.3,-4.1[16.7 µM],-19.1,·
C[C@H]1CN(C)C(=O)c2cccc(NS(C)(=O)=O)c2O[C@@H]1CN(C)C,·,-6.2,·,·,0.8,·
CC1CCCCC1NC(=O)CO/N=C/c1ccccc1OC(F)F (stereo unspecified),-6.1,-2.9,-1.4,-2.1,5.6,91.5*
COc1cccc(C(=O)N[C@H](C(=O)N2CCC[C@H]2C(=O)NCCc2ccccc2Cl)C(C)C)c1,-5.6,0.4,-7.9,·,-2.5,·
COc1ccccc1-c1ccc2c(c1)[C@@H]1[C@@H](CCN1S(=O)(=O)c1cccc(C)c1)[C@H](CO)N2,·,7.8,0.9,-5.7[16.7 µM],2.1,·
CO[C@H]1CN(C)C(=O)c2ccc(NS(=O)(=O)c3ccccc3)cc2OC[C@H](C)N(Cc2cccnc2)C[C@@H]1C,2.2[16.7 µM],7.5,79.4*,·,-0.6,·
Nc1nonc1-c1nc2ccccc2n1CC(=O)Nc1ccccc1,13.8,-1.3,6.0,15.3,-3.5,5.3
O=C(CN1C(=O)/C(=C/c2ccccc2F)SC1=S)NC1C=CS(=O)(=O)C1 (stereo unspecified),-14.8,-7.4,0.6,·,1.6,-1.1
Cc1ccccc1S(=O)(=O)N(C)C[C@@H]1OCc2ccccc2-c2ccccc2C(=O)N([C@@H](C)CO)C[C@@H]1C,38.0[16.7 µM],-9.7,3.8,·,-3.9,·
O=S(=O)(NCCC1=CCCCC1)c1c(Cl)cccc1Cl,10.5,-8.6,-0.4,111.2*,-51.5,-14.2
CC(=O)Nc1ccc2c(c1)C(=O)N(C)C[C@H](C)[C@H](CN(C)C(=O)OC(C)(C)C)O2,·,·,·,·,-4.5,·
